The text below walks through data of publication PMC9357092 (Clinical Cancer Research, 2022).

SMILES strings stand for the structures. Several values for one entry are separate records, joined by “and”; a condition that tells them apart may be missing. Identical values can stand only once. Like-named read-outs stand apart in the source and are kept apart here.

A short description of data set [1]: Whole-body-4Brain PBPK model simulation of plasma and CNS pharmacokinetics. Particulars: PBPK input; for fa: assigned based on observed data; for Ka: first-order absorption rate constant; for Ka / Lag time: observed. On the set-up: species or system human.
A short description of data set [2]: Binding to human brain tissue. The data set is classed as in vitro ADME. Particulars: pooled human brain tissue.
Data set [3] is described as follows: In vitro metabolism in pooled human liver microsomes. The data set is classed as in vitro ADME. In outline: (§1)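 Test compound (0.5 to 50 μmol/L) incubated with pooled human microsomes (0.4 mg/mL) at 37°C for 30 minutes. Overall drug disappearance velocity plotted against initial concentration and fitted to the Michaelis–Menten equation by nonlinear regression. Intrinsic clearance was taken as Vmax/Km.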

Details of data set [4]: species or system human. The following applies: IVIVE predicted.
For data set [5] the following is noted: cited from earlier work; for Observed CSF concentration (mean) / Observed CSF Kp,uu, geometric mean: 13 patients; for Observed CSF concentration (mean): 300 mg twice daily with trastuzumab and capecitabine, 2-5 hours postdosing.
A short description of data set [6]: Blood-to-plasma partition ratio. The data set is classed as in vitro ADME. Particulars: blood and plasma.
The nature of data set [7]: Binding to human plasma proteins. The data set is classed as in vitro ADME. The following applies: pooled human plasma.
Data set [8] addresses HER2 kinase. The following applies: read-out: IC50 for inhibition of HER2 kinase; ADP-Glo assay; cited from earlier work.
Data set [9] is described as follows: Bidirectional transwell permeability, parental MDCKII monolayer. The data set is classed as in vitro ADME. Particulars: dog, MDCK, pH 7.4, Intrinsic passive transcellular permeability (Papp,A-B/λ), unbound and unionized drug.
Data set [10] can be described thus: In vitro metabolism in pooled human intestine microsomes. The class given is in vitro ADME. In outline:
as §1

The nature of data set [11]: Observed clinical plasma, CSF and brain metastasis pharmacokinetics in patients. The data set is classed as in vivo, human.
Data set [12] has as its system HER2-positive breast cancer. Particulars: cited from earlier work; for Cumulative incidence of intervention for CNS metastases: NALA phase III, each drug plus capecitabine, P = 0.043; for CNS objective response rate, monotherapy: pretreated HER2-positive breast cancer patients with progressive brain metastases.

With `CCOc1cc2ncc(C#N)c(Nc3ccc(OCc4ccccn4)c(Cl)c3)c2cc1NC(=O)/C=C/CN(C)C` [neratinib], in data set [1], the fa was 0.2, the Ka was 0.25 and the Lag time was 0.8 h. The fraction unbound in [2] came to 0.004. The compound also had a microsomal CLint in data set [3] of 39 µL/min/mg. Further, the “Ratio of BBB passive clearance (PSB) to active efflux clearance (CLefflux,BBB)” value in data set [4] is listed as […]. Moreover, in [5] (2 patients, 240 mg once daily), the “Observed total plasma concentration” value was […]. The blood plasma ratio in [6] is […]. Further, in [7], the fraction unbound stood at […]. The IC50 in data set [8] is […]. Moreover, the Papp A→B at 1 h, 1 μmol/L in data set [9] was found to be […]. This compound had a microsomal CLint in data set [10] of 24.6 µL/min/mg. Besides, the “Unbound plasma concentration corresponding to observed total” value in [11] (2 patients, assuming fraction unbound in plasma 0.007, data of ref 28) was 0.43 nM and 0.67 nM. Moreover, the “Disease-free survival vs placebo, HR” value in data set [12] (ExteNET, 240 mg once daily, 1 year, 95% CI 0.46-0.84) is reported as 0.63. Also, in data set [12] (ExteNET, 240 mg once daily, 1 year), the “Cumulative incidence of CNS metastases vs placebo” value is given as “no statistically significant difference”. For the same compound, in [12], the “Cumulative incidence of intervention for CNS metastases” value was 22.8% and the “CNS objective response rate, monotherapy” value was 8%. Besides, the “Time to CNS metastases, hazard ratio” value in [12] (NEfERT-T, neratinib plus paclitaxel vs trastuzumab plus paclitaxel, 95% CI 0.26-0.78) is given as […]. Moreover, in data set [12] (NEfERT-T, neratinib plus paclitaxel vs trastuzumab plus paclitaxel), the “Incidence of symptomatic or progressive CNS recurrence” value is reported as 8.3%.

On to `Cc1cc(Nc2ncnc3ccc(NC4=NC(C)(C)CO4)cc23)ccc1Oc1ccn2ncnc2c1` [tucatinib], for which, in data set [1], the fa is reported as 0.5. The Ka in data set [1] is given as 0.8. The same compound showed a Lag time in [1] of 0.6 h. Besides, the fraction unbound in [2] worked out at 0.015; in [7], 0.03. The microsomal CLint in data set [3] was found to be 41.8 µL/min/mg; in data set [10], 4.5 µL/min/mg. Besides, the “Ratio of BBB passive clearance (PSB) to active efflux clearance (CLefflux,BBB)” value in [4] is recorded as 0.83. For the same compound, the “Observed CSF concentration (mean)” value in [5] (cycle 1 day 1) is 10.9 nmol/L; in [5] (cycle 2 day 1), 21.6 nmol/L. Moreover, the “Observed CSF Kp,uu, geometric mean” value in [5] (cycle 1 day 1) is recorded as 0.51; in data set [5] (cycle 2 day 1) it was 0.76. Also, in data set [6], the blood plasma ratio is 0.93. Besides, in [8], the IC50 is 6.9 nM. Besides, the Papp A→B at 1 h, 1 μmol/L in [9] was 13.3 ×10⁻⁶ cm/s. Also, in [12] (HER2CLIMB, tucatinib added to trastuzumab and capecitabine, 95% CI 0.22-0.48), the “Risk of intracranial progression or death, HR” value is on record as 0.32. The “Risk of death, HR” value in data set [12] (HER2CLIMB, tucatinib added to trastuzumab and capecitabine, 95% CI 0.40-0.85) is 0.58.

Take `CS(=O)(=O)CCNCc1ccc(-c2ccc3ncnc(Nc4ccc(OCc5cccc(F)c5)c(Cl)c4)c3c2)o1` [lapatinib]: the fraction unbound in data set [2] was 0.0004. Also, the microsomal CLint in data set [3] was 22.8 µL/min/mg. The compound also came in with a fraction unbound in data set [7] of 0.014. In addition, in data set [9], the Papp A→B at 1 h, 1 μmol/L was 4.14 ×10⁻⁶ cm/s. The compound further returned a microsomal CLint in data set [10] of 5.66 µL/min/mg. Also, the “Estimated CSF Kp,uu from observed data” value in [11] (two patients, assuming fraction unbound in plasma 0.014, data of ref 27) is recorded as 0.092. In data set [12], the “Cumulative incidence of intervention for CNS metastases” value was 29.2%; the “CNS response rate, combined with stereotactic radiosurgery” value is given as 75%; the “CNS response rate, combined with whole-brain radiation therapy” value is given as 79%; the “CNS objective response rate, monotherapy” value is reported as 6%.
